For 95 molecules, cytotoxicity results are on record in ChEMBL document CHEMBL4513216, “Probing the Open Global Health Chemical Diversity Library for Multistage-Active Starting Points for Next-Generation Antimalarials” (ACS Infect Dis, 2020).

Molecules are shown by their SMILES.

The series is described as follows: Toxicity liver stage against HepG2, at 10uM. The series is classed as cell-based. The arrangement: test concentration 10 uM, cell line HepG2-A16-CD81EGFP. To be noted: human, HepG2-A16-CD81EGFP cells; read-out: INHIBITION
The gist of the method:
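Uninfected HepG2-A16-CD81EGFP cells, 3 × 10^3 per well, 1536-well, plated on prespotted compound at 10 μM final, parasite-free screening media added to match infected plates; puromycin 10 μM positive, DMSO 0.5% negative; run in parallel with 48 h PbLuc assay at 37 °C, 5% CO2; viability by CellTiter-Glo luminescence, normalized to controls.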
Take `CCn1ccnc1CN1CCN(CC(=O)NC(C2CC2)C2CC2)CC1`: the cytotoxicity at 10 µM was -19.4%. Next, `COCc1nc(C(=O)N2CCCC(n3nc(C)cc3C)C2)cs1` (stereo not given): -8.57%; `Cc1noc(C(C)C)c1C(=O)NCC(c1cccs1)N(C)C` (stereo not given): -14.5%. The result for `COc1cc2nc(C)n(CC(=O)NCCCO)c(=O)c2cc1OC` reads -0.869%; that for `CCC(CNC(=O)c1cncc(Br)c1)N1CCc2ccccc2C1` (stereo not given), 13.4%. As for `CCc1n[nH]c(C2CN(C(=O)CCc3cscn3)CCO2)n1` (stereo not given), the cytotoxicity at 10 µM was -8.42%.

Regarding `CN(C)c1ncc(NC(=O)N2CCC(CN3CCCC3)C2)cn1` (stereo not given), the cytotoxicity at 10 µM is 3.88%. In the case of `Cc1n[nH]c(CN2CCN(C(=O)C3CCC3)[C@@H]3CS(=O)(=O)C[C@@H]32)n1`, the cytotoxicity at 10 µM was -10.8%. Next, `O=C(N1CCCC1)N1C[C@H]2CCC[C@@]2(COCc2ccccn2)C1`: -106%; `Cc1cnn(CC2CCCCN2Cc2nc(C)c3ccccc3n2)c1` (stereo not given): -8.54%. The result for `Cc1cc2n(n1)[C@@H](C(F)(F)F)C[C@@H](C1CCCN(C(=O)C(C)C)C1)N2` (stereo not given in full) reads -22.1%. Next, `CCn1cc(CNC(=O)C2CCCC2)cn1`: 9.18%. Consider `CCOC(=O)[C@H]1[C@@H](O)C(=O)N(C)C12CCN(C(=O)c1ccccc1)CC2`, for which the cytotoxicity at 10 µM is -6.53%. `N#Cc1cccc(S(=O)(=O)CCN2CCOC2=O)c1`: the cytotoxicity at 10 µM was -2.32%. The result for `Cc1nnc(CN(Cc2cccc(Cl)c2)C(C)C)o1` reads 1.69%; that for `Cc1ccc(C2CN(Cc3cnc(-c4cccnc4)s3)CCO2)o1` (stereo not given), -10.9%. Turning to `CC1CN(CC(=O)NC(C2CC2)C2CC2)CCN1Cc1nccn1C` (stereo not given), the cytotoxicity at 10 µM was -6.48%.

Take `CC(=O)N1CC[C@@H]2CN(C(=O)c3ccco3)CCO[C@@H]2C1`: the cytotoxicity at 10 µM is 2.93%. Next, `Cc1ccc(CNC(CCO)C2CCCCC2)nc1` (stereo not given): -37.4%. The result for `Cc1ccc(C(=O)N[C@H]2CN(CCO)C[C@@H]2C2CC2)cc1Cl` reads 6.93%; that for `Cc1ccn(CCNc2ncnc3c2CCN(Cc2ncc[nH]2)CC3)n1`, -1.47%.

As for `CCC1CN(C(=O)c2ccccc2C(C)=O)CCN1C(C)C` (stereo not given), the cytotoxicity at 10 µM was 0.684%. Next, `CN(C)C(=O)C1CCCN1c1ncnc2ccsc12` (stereo not given): 4.04%. Next, `CC1CCCCN1C1CN(c2ccnc(C(=O)NCc3ccco3)c2)C1` (stereo not given): 2.29%; `COc1cc(C(=O)NCCS(=O)(=O)N(C)C)c2ccccc2n1`: -0.0932%; `CC(C)CCN(C)C(=O)c1cc(CN2CCC(O)CC2)on1`: 1.06%. Next, `CCCS(=O)(=O)N1C[C@H]2CC[C@@H](C1)N(Cc1cscn1)C2=O`: 12.8%. For the molecule `Cc1ccc(NS(=O)(=O)c2cccc(C#N)c2)c(CN(C)C)c1`, the cytotoxicity at 10 µM was -4.97%. Next, `Cc1nnc([C@@H]2C[C@H]3CN(C4CCC4)C[C@H]3O2)[nH]1`: 8.89%. Next, `CS(=O)(=O)NC(=O)c1ccn(-c2ccccc2Cl)n1`: -4.27%; `CCc1nnc2n1CCN(C(=O)CN(C)Cc1ccccc1)C2`: -6.22%; `COC1CCN(C(=O)COC(C)=O)CC(=O)N(C)c2ccccc21` (stereo not given): 3.17%. Next, `Cn1cc(-c2nc(CN3CCN(c4nccs4)CC3)cs2)cn1`: -7.45%. Turning to `O=C(N[C@@H]1CN(Cc2ccc(F)cc2)C[C@H]1O)c1cscn1`, the cytotoxicity at 10 µM was -11.7%.

As for `CC(=O)c1c(C)nn(S(=O)(=O)c2ccc(F)cc2)c1C`, the cytotoxicity at 10 µM worked out at 3.25%.

For the molecule `CCNC(=O)[C@@H]1C[C@@H](NC(=O)c2ccsc2)CN1CCCSC`, the cytotoxicity at 10 µM is -117%. The result for `CCc1cc(O)n2nc(C3CCN(C(=O)c4ccncc4)CC3)cc2n1` reads 3.51%; that for `Cc1ccc(CN(C(=O)NCC2CCS(=O)(=O)C2)C2CC2)o1` (stereo not given), -144%. Consider `COc1ncccc1C1CC(=O)NCc2nc3sccn3c21` (stereo not given), for which the cytotoxicity at 10 µM was 3.86%. `O=C(NCCNc1ncccn1)N1CCCC1c1ccncc1` (stereo not given): the cytotoxicity at 10 µM is -4.65%. Next, `CN(C)CCO[C@H]1CN(Cc2cccc(C#N)c2)[C@@H]2COC[C@H]12`: -12.7%; `COc1ccc(-c2nc(CCNc3nnc(C)c(C)c3C#N)co2)cc1`: -17.2%; `CCCn1ccc(C(=O)Nc2ccc3c(c2)C(C)(C)C(=O)N3C)n1`: 8.44%. The result for `Cc1ccc(CN2CCOC3(COCCN(C(C)C)C3)C2)s1` (stereo not given) reads -0.82%; that for `COc1cc(C(=O)NS(=O)(=O)c2cncc(Br)c2)ccc1C`, -2.45%. The result for `Cc1ccc(N(C)[C@@H]2CC[C@@H]3CN(C(=O)CC4CCOCC4)C[C@@H]32)nn1` reads -1.79%. Take `COc1cccc2ccc(N3CCC(O)(C(=O)O)CC3)nc12`: the cytotoxicity at 10 µM was 3.13%. The result for `COc1cccc(CNC(=O)C(C)n2ccnc2C(C)C)c1OC` (stereo not given) reads -1.68%; that for `Cc1csc(CN(C)CCCOc2cccc(C#N)c2)n1`, -7.03%; that for `Cc1nc(CN2CCCC(NCCOc3ccccc3)C2)no1` (stereo not given), -7.98%.

For the molecule `CCCN1CC(C(=O)Nc2ccccn2)CC1=O` (stereo not given), the cytotoxicity at 10 µM is -16.4%.

With `CCN(CC)S(=O)(=O)N1CCC(c2c(C(N)=O)sc3ccccc23)C1` (stereo not given), the cytotoxicity at 10 µM is 1.4%. Next, `O=C(CN1CCC(c2ccnn2CCO)CC1)NC1CCCC1`: -6.64%; `CNc1nc(C)c(C(=O)N2C[C@@H]3CC[C@H]2CN(c2cnccn2)C3)s1`: 13.6%. The result for `COCC1CN(S(=O)(=O)Cc2ccc(C)cc2)Cc2c1cnn2C` (stereo not given) reads 3.51%. Next, `O[C@@H]1CC(CNCc2cccc(Cl)c2)(COc2cnccn2)C[C@@H]1O` (stereo not given in full): -3.58%; `Brc1cnc(NCCCOCC2CCOC2)nc1` (stereo not given): -2.15%. Consider `CN1CCN(C2COC3(CCN(Cc4ccc(F)cc4)CC3)C2)CC1` (stereo not given), for which the cytotoxicity at 10 µM was -97.4%. Next, `Cc1cc(CN2CCN(Cc3cc(C#N)ccc3F)CC2)no1`: 5.78%. The result for `Cc1ccc(NC2CCN(C(=O)Cc3c(C)nn(C)c3C)CC2)nn1` reads -11.9%; that for `Cc1ccc2c(n1)N(CC(C)C)CCN(C(=O)Cc1ccccn1)C2`, 12.7%; that for `CC(C)c1cc(=O)[nH]c(C(C)(C)N)n1`, -1.05%. The result for `O=C(C1CCN(c2cccnn2)C1)N1CCOCC1` (stereo not given) reads -25.4%. As to `CCCN1CCCC2(CCN(S(=O)(=O)c3cccnc3)C2)C1=O` (stereo not given), the cytotoxicity at 10 µM was -2.3%. As to `CC(C)c1nc2cc(NC(=O)Cn3ccccc3=O)ccc2o1`, the cytotoxicity at 10 µM was -17.8%.

For `CCc1nc(C)c(C(=O)NCCNc2ncnc3sccc23)s1`, the cytotoxicity at 10 µM amounted to 41.1%.

For `Cc1cc(C)c(CNC(=O)N2CCCN(C(=O)C(C)C)CC2)c(C)c1`, the cytotoxicity at 10 µM came to 12.3%.

In the case of `CS(=O)(=O)NCCC(=O)N1CCCC1c1noc(C2CC2)n1` (stereo not given), the cytotoxicity at 10 µM was -10.4%. The result for `Cc1ncc2c(n1)CN(CC(=O)N1CCc3sccc3C1)CC2` reads 4.68%; that for `COCCN1CCn2cc(CNC(=O)c3cnn(C)c3)nc2C1`, -3.09%. In the case of `CCS(=O)(=O)N1C[C@@H]2CN(Cc3cnn(C)c3)CCO[C@@H]2C1`, the cytotoxicity at 10 µM is -0.646%. The result for `Cc1cc(NCC(=O)N(C)C(C)c2cccs2)c(C(N)=O)cc1F` (stereo not given) reads -0.99%. For `Cc1ccsc1CNC1CCCN(Cc2noc(C3CC3)n2)C1` (stereo not given), the cytotoxicity at 10 µM was -4.98%. The result for `CC(C)Cc1noc(CN2CCN(c3nccs3)CC2)n1` reads 0.607%; that for `Cc1nc(O)cc(CN2C[C@H](NC(=O)C3CCC3)[C@@H](C3CC3)C2)n1`, 0.675%; that for `Cc1nc(CN(C)C2CCN(CCCc3ccccc3)C2)no1` (stereo not given), -16.1%. Next, `CN(C)CC(=O)N1CCC2(CC1)COCCN(c1ncccn1)C2`: 5.38%; `CSC(CNS(N)(=O)=O)c1cccc(Cl)c1` (stereo not given): -14.3%. The result for `Cc1nc(CC(=O)N2CCOC(c3nc(C(C)(C)C)n[nH]3)C2)cs1` (stereo not given) reads 4.06%; that for `c1c[nH]c(CN2CCC3(CC2)COCCN(CCN2CCCC2)C3)c1`, -3.86%; that for `CC(O)CCN(C)c1nc2ccccc2c(=O)[nH]1` (stereo not given), 12.6%.

Turning to `Cc1cccnc1CN1CCCCC1c1ccn2ccnc2n1` (stereo not given), the cytotoxicity at 10 µM was 0.498%. The result for `CSc1ncc(C(=O)N2C[C@@H]3CC[C@H]2CN(Cc2ccccc2)C3)cn1` reads -7.49%; that for `COCCC(=O)NCc1ccc(-c2ncncc2C(=O)N(C)C)cc1`, 4.45%. The result for `COC(=O)C(c1cc(F)ccc1F)N(C)C(=O)c1ccnc(C)n1` (stereo not given) reads -0.337%. The result for `FC(F)(F)c1ccc(CNC[C@H]2COCc3nc4cccnc4n32)cc1` reads 8.04%; that for `CS(=O)(=O)N[C@@H]1CN(C(=O)c2ccccn2)C[C@@H]2CCCO[C@@H]21`, -74.8%; that for `Cc1ccccc1CN1CCCN(CCN2CCOC2=O)CC1`, -7.53%.

With `O=S(=O)(CCN1CCN(c2ccccc2O)CC1)c1ccc(Br)cc1`, the cytotoxicity at 10 µM is 10.7%.

In the case of `Cn1cc(CN2CCC3(CC2)NC(=O)CC3c2ccncc2)cn1` (stereo not given), the cytotoxicity at 10 µM was -2.1%.

On to `CN(C)CCOCc1nnc2n1CCN(Cc1ccco1)CC2`, for which the cytotoxicity at 10 µM was 2.19%. Next, `O=C(CC[C@@H]1CCCN2CCCC[C@H]12)NCCc1nc(O)cc(O)n1`: -0.392%; `NC(c1ccc(Cl)cc1)c1cccs1` (stereo not given): -17.1%. The result for `COCCO[C@H]1CCN(C(=O)c2ccoc2C)[C@H]1Cc1cnn(C)c1` reads -6.98%; that for `CCOc1ccccc1C(=O)Nn1c(C)cc(C)cc1=O`, -10.9%.
